Here are results for 2 compounds from ChEMBL document CHEMBL4017501, “Paralog Specificity Determines Subcellular Distribution, Action Mechanism, and Anticancer Activity of TRAP1 Inhibitors” (J Med Chem, 2017).

Activity calls are given as the source filed them. The rule behind the calls is not given here.

In test [1] the target is T1, Heat shock protein 75 kDa, mitochondrial (Homo sapiens, UniProt Q12931).
T1 sequence (Q12931 whole entry): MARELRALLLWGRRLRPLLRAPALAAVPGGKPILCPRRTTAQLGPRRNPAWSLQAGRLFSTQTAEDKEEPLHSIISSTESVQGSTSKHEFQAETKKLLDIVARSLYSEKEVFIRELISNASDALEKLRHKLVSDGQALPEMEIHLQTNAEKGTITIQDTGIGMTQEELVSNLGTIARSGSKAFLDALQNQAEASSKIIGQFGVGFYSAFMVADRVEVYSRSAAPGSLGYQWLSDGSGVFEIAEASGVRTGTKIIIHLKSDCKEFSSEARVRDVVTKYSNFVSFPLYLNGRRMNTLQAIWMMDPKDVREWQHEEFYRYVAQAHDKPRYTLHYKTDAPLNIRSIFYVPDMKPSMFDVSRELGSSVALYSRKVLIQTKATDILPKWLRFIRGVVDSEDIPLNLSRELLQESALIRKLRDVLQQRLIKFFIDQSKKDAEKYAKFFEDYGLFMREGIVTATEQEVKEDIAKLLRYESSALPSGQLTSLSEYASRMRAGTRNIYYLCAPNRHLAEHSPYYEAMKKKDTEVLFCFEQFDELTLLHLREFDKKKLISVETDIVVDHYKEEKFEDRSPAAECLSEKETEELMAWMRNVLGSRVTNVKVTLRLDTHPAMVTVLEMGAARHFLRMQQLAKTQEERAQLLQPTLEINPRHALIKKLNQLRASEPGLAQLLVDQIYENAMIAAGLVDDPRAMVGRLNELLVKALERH
The test can be described thus: Inhibition of FITC3-labeled PU-H71 binding to recombinant human N-terminal His6-tagged TRAP1 (60 to 561 residues) expressed in Escherichia coli BL21(DE3) after 24 hrs by fluorescence polarization assay. Put shortly:
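Recombinant TRAP1 (100 nM) incubated with 10 nM 1-FITC3 probe and varying inhibitor concentrations for 24 h at 4 °C. Buffer: PBS-type salts with 1 mM DTT, 2 mM MgCl2, 0.1 mg/mL BSA, 0.05% NP40, pH 7.3. Polarization (mP) scaled to maximum and minimum values; mean ± SEM of two independent experiments.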

In test [2] the target is Heat shock protein HSP 90-alpha (Homo sapiens, UniProt P07900). In words: Inhibition of FITC3-labeled PU-H71 binding to recombinant HSP90alpha (unknown origin) after 24 hrs by fluorescence polarization assay. (In general: Polarisation of emitted light reports the rotation of a fluorescent probe.)
The target in test [3] is T2, Heat shock protein 75 kDa, mitochondrial (Homo sapiens) (UniProt Q12931).
T2 sequence (whole entry): T1 sequence (Q12931 whole entry)
The test can be described thus: Inhibition of TRAP1 in human HeLa cells assessed as induction of mitochondrial ROS production after 6 hrs by Mito-Sox staining based flow cytometry. The format is cell-based. Put shortly: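 HeLa cells given drug for 6 h, then stained with 200 nM Mito-SOX Red for 20 min at 37 °C. Cells washed with PBS, trypsinized, resuspended and analysed by flow cytometry for mitochondrial superoxide.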
(In general: Flow cytometry measures light scatter and fluorescence of single cells or particles in a stream.)

In test [4] the target is T2, Heat shock protein 75 kDa, mitochondrial (Homo sapiens). The test can be described thus: Inhibition of TRAP1 in human HeLa cells assessed as cytochrome c release at 20 uM after 4 hrs by Western blot method. Type of test: cell-based. The method in brief: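 HeLa cells treated at 20 μM for 4 h. Mitochondrial fractionation performed; cytoplasmic fraction probed for cytochrome c by Western blot.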

For `Nc1nc(Cl)c2cnc(Cc3ccc4c(c3)OCO4)n2n1`, the IC50 in test [1] and in test [2] was above 10 µM each time.
With `COc1c(C)cnc(Cn2cnc3c(Cl)nc(N)nc32)c1C`, the inhibition entry in test [3] and in test [4] was “inactive” in each case.

One may read the IC50 as the midpoint of a concentration-inhibition curve.
